Reference: ChEMBL document CHEMBL1155985, “Water-soluble phosphate prodrugs of pleuromutilin analogues with potent in vivo antibacterial activity against Gram-positive pathogens” (Bioorg Med Chem Lett, 2009)
In brackets after ≈: the same amount, converted by molar mass.

Key:
Rattus norvegicus [1] = test: AUC (0 to infinity) in Sprague-Dawley rat assessed as parent drug level at 100 mg/kg, iv; assay type: ADME, organism-based, Plasma; parameters: dose 100 mg/kg, route intravenous, time infinity; conditions: in vivo
Outline: (§1)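 Male Sprague-Dawley rats (n = 3) were dosed iv with the phosphate prodrug at 10, 30 or 100 mg/kg. Plasma levels of the parent drug were measured over time. Tmax, Cmax, AUC and elimination half-life were then derived from these levels.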

Rattus norvegicus [2] = test: AUC (0 to infinity) in Sprague-Dawley rat assessed as parent drug level at 10 mg/kg, iv; assay type: ADME, organism-based, Plasma; parameters: dose 10 mg/kg, route intravenous, time infinity; conditions: in vivo; outline: as §1
Rattus norvegicus [3] = test: Half life in Sprague-Dawley rat assessed as parent drug level at 100 mg/kg, iv; assay type: ADME, organism-based; parameters: dose 100 mg/kg, route intravenous; conditions: in vivo; outline: as §1
[4] = Aqueous solubility of the compound; assay type: physicochemical
Rattus norvegicus [5] = test: Tmax in Sprague-Dawley rat assessed as parent drug level at 10 mg/kg, iv; assay type: ADME, organism-based; parameters: dose 10 mg/kg, route intravenous; conditions: in vivo; outline: as §1
Rattus norvegicus [6] = test: Half life in Sprague-Dawley rat assessed as parent drug level at 30 mg/kg, iv; assay type: ADME, organism-based; parameters: dose 30 mg/kg, route intravenous; conditions: in vivo; outline: as §1
Rattus norvegicus [7] = test: Cmax in Sprague-Dawley rat assessed as parent drug level at 100 mg/kg, iv; assay type: ADME, organism-based; parameters: dose 100 mg/kg, route intravenous; conditions: in vivo; outline: as §1
Rattus norvegicus [8] = test: Tmax in Sprague-Dawley rat assessed as parent drug level at 30 mg/kg, iv; assay type: ADME, organism-based; parameters: dose 30 mg/kg, route intravenous; conditions: in vivo; outline: as §1
[9] = Toxicity against iv dosed ICR mouse; assay type: organism-based; conditions: in vivo
Outline: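 Acute toxicity after iv administration in SPF-level ICR mice (n = 50); LD50 determined.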

Rattus norvegicus [10] = test: Half life in Sprague-Dawley rat assessed as parent drug level at 10 mg/kg, iv; assay type: ADME, organism-based; parameters: dose 10 mg/kg, route intravenous; conditions: in vivo; outline: as §1
[11] = Stability in buffer at pH 7.4 assessed as remaining compound at 10 mg/ml after 8 hrs; assay type: physicochemical; conditions: read-out: Activity
Outline: (§2)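 Compounds at 10 mg/mL in pH 7.4 buffer were kept at room temperature. Percent parent remaining was measured by UV/HPLC at 8 h and at 14 days.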

Staphylococcus aureus [12] = test: Antibacterial activity against methicillin-susceptible Staphylococcus aureus 232-51 infected in mouse dosed 1 hr and 4 hr after infection, iv; assay type: functional; conditions: 232-51, iv
Outline: (§3)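 Lethal systemic S. aureus infection in mice, inoculated intraperitoneally; test agent given iv twice, at 1 h and 4 h post-infection. ED50 taken as the dose giving 50% mouse survival, reported with 95% confidence ranges.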

Rattus norvegicus [13] = test: AUC (0 to infinity) in Sprague-Dawley rat assessed as parent drug level at 30 mg/kg, iv; assay type: ADME, organism-based, Plasma; parameters: time infinity, dose 30 mg/kg, route intravenous; conditions: in vivo; outline: as §1
Rattus norvegicus [14] = test: Cmax in Sprague-Dawley rat assessed as parent drug level at 10 mg/kg, iv; assay type: ADME, organism-based; parameters: dose 10 mg/kg, route intravenous; conditions: in vivo; outline: as §1
Rattus norvegicus [15] = test: Tmax in Sprague-Dawley rat assessed as parent drug level at 100 mg/kg, iv; assay type: ADME, organism-based; parameters: dose 100 mg/kg, route intravenous; conditions: in vivo; outline: as §1
Rattus norvegicus [16] = test: Cmax in Sprague-Dawley rat assessed as parent drug level at 30 mg/kg, iv; assay type: ADME, organism-based; parameters: dose 30 mg/kg, route intravenous; conditions: in vivo; outline: as §1
Staphylococcus aureus [17] = test: Antibacterial activity against methicillin-resistant Staphylococcus aureus 236-29 infected in mouse dosed 1 hr and 4 hr after infection, iv; assay type: functional; conditions: 236-29, iv; outline: as §3
[18] = Stability in buffer at pH 7.4 assessed as remaining compound at 10 mg/ml after 14 days; assay type: physicochemical; conditions: read-out: Activity; outline: as §2
[19] = test system: Staphylococcus epidermidis; test: Antibacterial activity against methicillin-resistant Staphylococcus epidermidis by agar dilution method; assay type: functional
Outline: (§4)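 MICs by agar dilution following NCCLS guidance against resistant and susceptible Gram-positive strains; retapamulin and linezolid run as positive controls.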

[20] = test system: Staphylococcus epidermidis; test: Antibacterial activity against methicillin-susceptible Staphylococcus epidermidis by agar dilution method; assay type: functional; outline: as §4
Staphylococcus aureus [21] = test: Antibacterial activity against methicillin-resistant Staphylococcus aureus by agar dilution method; assay type: functional; outline: as §4
Staphylococcus aureus [22] = test: Antibacterial activity against methicillin-susceptible Staphylococcus aureus by agar dilution method; assay type: functional; outline: as §4
Streptococcus pneumoniae = test: Antibacterial activity against Streptococcus pneumoniae by agar dilution method; assay type: functional
Outline: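 MIC was measured by agar dilution following NCCLS guidelines, with retapamulin and linezolid as positive controls.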

[23] = Staphylococcus aureus, read-out: MIC

solubility [4] [mg/mL] | remaining at 8 h, 10 mg/ml [11] [%] | remaining at 336 h, 10 mg/ml [18] [%] | Structure (SMILES) | MIC [19] [µg/mL] | MIC [20] [µg/mL] | MIC (Staphylococcus aureus [21]) [µg/mL] | MIC (Staphylococcus aureus [22]; [23]) [µg/mL] | MIC (Streptococcus pneumoniae) [µg/mL] | further results
57.6 | 100 | 99.8 | C=C[C@]1(C)C[C@@H](OC(=O)NC(=O)c2ccc(OC)cc2)[C@]2(C)[C@H](C)CC[C@]3(CCC(=O)[C@@H]32)[C@@H](C)[C@@H]1OP(=O)([O-])[O-].[Na+].[Na+] | – | – | – | – | – | –
52.3 | 100 | 99.5 | CC[C@]1(C)C[C@@H](OC(=O)NC(=O)c2ccc(O)cc2)[C@]2(C)[C@H](C)CC[C@]3(CCC(=O)[C@@H]32)[C@@H](C)[C@@H]1OP(=O)([O-])[O-].[Na+].[Na+] | – | – | – | – | – | –
– | – | – | C=C[C@]1(C)C[C@@H](OC(=O)NC(=O)c2ccc(OC)cc2)[C@]2(C)[C@H](C)CC[C@]3(CCC(=O)[C@@H]32)[C@@H](C)[C@@H]1O | 0.0625 (≈ 0.126 µM) | 0.0625 (≈ 0.126 µM) | 0.0625 (≈ 0.126 µM) | 0.0625 (≈ 0.126 µM) | 0.125 (≈ 0.251 µM) | –
– | – | – | C=C[C@]1(C)C[C@@H](OC(=O)NC(=O)c2ccc(O)cc2)[C@]2(C)[C@H](C)CC[C@]3(CCC(=O)[C@@H]32)[C@@H](C)[C@@H]1O | 0.125 (≈ 0.258 µM) | 0.0625 (≈ 0.129 µM) | 0.125 (≈ 0.258 µM) | 0.125 (≈ 0.258 µM) | 0.25 (≈ 0.517 µM) | –
– | – | – | CC(=O)NC[C@H]1CN(c2ccc(N3CCOCC3)c(F)c2)C(=O)O1 [LINEZOLID] | 1 (≈ 2.96 µM) | 0.5 (≈ 1.48 µM) | 1 (≈ 2.96 µM) | – | – | MIC (Staphylococcus aureus [22]): 0.5 µg/mL (≈ 1.48 µM)
– | – | – | C=C[C@]1(C)C[C@@H](OC(=O)CS[C@@H]2C[C@H]3CC[C@@H](C2)N3C)[C@]2(C)[C@H](C)CC[C@]3(CCC(=O)[C@H]32)[C@@H](C)[C@@H]1O [RETAPAMULIN] | 0.031 (≈ 0.0599 µM) | 0.031 (≈ 0.0599 µM) | 0.031 (≈ 0.0599 µM) | 0.031 (≈ 0.0599 µM) | 0.031 (≈ 0.0599 µM) | –
– | – | – | CN[C@H](CC(C)C)C(=O)N[C@H]1C(=O)N[C@@H](CC(N)=O)C(=O)N[C@H]2C(=O)N[C@H]3C(=O)N[C@H](C(=O)N[C@H](C(=O)O)c4cc(O)cc(O)c4-c4cc3ccc4O)[C@H](O)c3ccc(c(Cl)c3)Oc3cc2cc(c3O[C@@H]2O[C@H](CO)[C@@H](O)[C@H](O)[C@H]2O[C@H]2C[C@](C)(N)[C@H](O)[C@H](C)O2)Oc2ccc(cc2Cl)[C@H]1O [VANCOMYCIN] | – | – | – | – | – | ED50 (Staphylococcus aureus [12]): 13.5 mg/kg; ED50 (Staphylococcus aureus [17]): 15.8 mg/kg

Structure (SMILES) | solubility [4] [mg/mL] | remaining at 8 h, 10 mg/ml [11] [%] | remaining at 336 h, 10 mg/ml [18] [%] | MIC [19] [µg/mL] | MIC [20] [µg/mL] | MIC (Staphylococcus aureus [21]) [µg/mL] | MIC (Staphylococcus aureus [22]; [23]) [µg/mL] | MIC (Streptococcus pneumoniae) [µg/mL] | further results
CC[C@]1(C)C[C@@H](OC(=O)NC(=O)c2ccc(OP(=O)([O-])[O-])cc2)[C@]2(C)[C@H](C)CC[C@]3(CCC(=O)[C@@H]32)[C@@H](C)[C@@H]1O.[Na+].[Na+] | 96.8 | 100 | 99.6 | – | – | – | – | – | AUC (Rattus norvegicus [1]): 32600 ng·h/mL; AUC (Rattus norvegicus [2]): 1290 ng·h/mL; t1/2 (Rattus norvegicus [3]): 37.8 min; Tmax (Rattus norvegicus [5]): 4.98 min; t1/2 (Rattus norvegicus [6]): 45 min; Cmax (Rattus norvegicus [7]): 67500 ng/mL; Tmax (Rattus norvegicus [8]): 4.98 min; LD50 [9]: 1010 mg/kg; t1/2 (Rattus norvegicus [10]): 30.6 min; ED50 (Staphylococcus aureus [12]): 17.4 mg/kg; AUC (Rattus norvegicus [13]): 5040 ng·h/mL; Cmax (Rattus norvegicus [14]): 3390 ng/mL; Tmax (Rattus norvegicus [15]): 4.98 min; Cmax (Rattus norvegicus [16]): 11300 ng/mL; ED50 (Staphylococcus aureus [17]): 20.9 mg/kg
